Test: Toxicity liver stage against HepG2, at 10uM
Type: cell-based
Design: test concentration 10 uM, cell line HepG2-A16-CD81EGFP
Conditions: human, HepG2-A16-CD81EGFP cells; read-out: INHIBITION
Summary of the method: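 Uninfected HepG2-A16-CD81EGFP cells, 3 × 10^3 per well, 1536-well, plated on prespotted compound at 10 μM final, parasite-free screening media added to match infected plates; puromycin 10 μM positive, DMSO 0.5% negative; run in parallel with 48 h PbLuc assay at 37 °C, 5% CO2; viability by CellTiter-Glo luminescence, normalized to controls.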

| Compound | cytotoxicity at 10 µM [%] |
| --- | --- |
| Cc1ccc(S(=O)(=O)N2CCN(CCC#N)CC2)s1 | -10.8 |
| CN(C)[C@@H]1CO[C@H](CNC(=O)Nc2ccccc2)[C@H]1O | -0.713 |
| CN1CCC[C@H]1c1nc(-c2cncnc2N)no1 | 2.6 |
| CNC(=O)[C@@H]1[C@H]2CNCCN2C[C@H]1c1ccccc1 | 3.28 |
| C/C(NC(=O)c1ccco1)=C1/C(=O)C[C@@H]2[C@H]1C2(C)C | 2.41 |
| Cn1ccc2cc(C(=O)Nc3nc[nH]n3)ccc21 | 1.69 |
| CN1C(=O)C(C)(C)COc2ccc(NS(=O)(=O)Cc3ccccc3)cc21 | 8.2 |
| O=C(CC1CSc2nccc(=O)n21)NCc1cc(-c2ccco2)on1 (stereo not given) | -11.3 |
| O=C(CSC1=NS(=O)(=O)c2cc(Cl)ccc2N1)c1ccccc1 | 13.6 |
| CNC(=O)C1CCCN(c2nc3c(-c4ccccc4)csc3c(=O)[nH]2)C1 (stereo not given) | -1.03 |
| CN(C)S(=O)(=O)NCCn1nc(-c2ccccc2)n(C)c1=O | -2.17 |
| CNC(=O)N1CC[C@H]2N(C)CC[C@@]2(C(=O)Nc2ccccc2)CC1 | -17.2 |
| Cn1ncc2c1C(COCC1CC1)CN(Cc1nccs1)C2 (stereo not given) | 4.49 |
| Cc1ccc(F)cc1NC(=O)c1[nH]ncc1Br | 15.7 |
| O=C(c1nn[nH]c1Nc1ccc(Cl)cc1)N1CCSCC1 | 4.67 |
| Cc1ncc2c(n1)CCCC2NC(=O)c1ccccc1C(=O)O (stereo not given) | -11.7 |
| Cc1cc(N2CCCN(c3ccnc(C)c3)CC2)ccn1 | -0.943 |
| O=C(COCc1nc(-c2ccncc2)no1)NC1CCCCC1 | -8.19 |
| Cc1noc(-c2cnc(NC(C)C)nc2-c2ccco2)c1C | -0.275 |
| c1ccc(OCCN2CCC(c3cnccn3)CC2)cc1 | 7.56 |
| O=C(c1cc[nH]n1)N1CCCC1c1cncc(CN2CCOCC2)n1 (stereo not given) | 9.31 |
| NC(=O)c1cn[nH]c1C1CCCN1C(=O)c1ccccn1 (stereo not given) | 0.893 |

| Compound | cytotoxicity at 10 µM [%] |
| --- | --- |
| COc1ccc2[nH]cc(C(=O)N3C[C@@H](O)[C@H](N4CCCC4)C3)c2c1 | 2.35 |
| CCn1cc(S(=O)(=O)Nc2nc3c(s2)CC(C)CC3)cn1 (stereo not given) | 9.88 |
| O=C(Cc1ccn[nH]1)N1CCc2cc(Br)sc2C1 | 4.42 |
| O=S(=O)(Cc1cccc(F)c1)Nc1cc(Cl)ccn1 | -8.69 |
| COc1ccc(CNC(=O)c2ccc(=O)n(C)c2)cc1C | 2.31 |
| Cc1nc(CN(C)C(=O)CNC(=O)c2ccc(C#N)cc2)cs1 | 12.5 |
| N#CCc1ccc(NC(=O)N[C@H](CO)Cc2ccc(O)cc2)cc1 | -1.8 |
| Cc1ccc(F)cc1S(=O)(=O)NCc1cccc(CS(C)(=O)=O)c1 | -10.6 |
| CCc1nc2n(n1)CC(NCc1nc3ccccc3o1)CC2 (stereo not given) | 12.4 |
| CN(c1ccc(F)c(F)c1)S(=O)(=O)c1cc2c(c(C(=O)O)c1)OCCO2 | -5.38 |
| Cn1ncc2c(N3CCC(CC(=O)N4CCCC4)CC3)ncnc21 | 4.19 |
| Cc1nn(C)c2ncc(S(=O)(=O)N3CCCN4CCCC4C3)cc12 (stereo not given) | -0.334 |
| NC(=O)[C@@H]1Cc2ccccc2CN1CCc1cccs1 | 0.436 |
| CCn1cnnc1C1CCN(C(=O)c2ccc3c(c2)nnn3C)CC1 | 10.9 |
| O=C(NCCNc1ncccn1)N1CCCC1c1ccncc1 (stereo not given) | -4.65 |
| CN(C)C(CNC(=O)c1nc(N2CCOCC2)ncc1Cl)c1cccs1 (stereo not given) | 8.26 |
| COCC(C)N(C)C(=O)c1ccc2nncn2c1 (stereo not given) | -1.37 |
| Cc1ccccc1C1(CN)CCCCC1 | 2.29 |
| CC(C)(O)CN1CCN(C(=O)COC2CCCC2)CC1 | 1.46 |
| CCN1CCN(c2ccc(C(=O)NCc3cc(C)no3)cc2F)CC1 | 11.2 |
| CN(C)c1ccc(CN(CC2CCCO2)C(=O)c2csnn2)cc1 (stereo not given) | -1.59 |
| CNC(=O)NC(=O)C(C)N1CCN(c2ccc(C#N)cc2F)CC1 (stereo not given) | 2.83 |

| Compound | cytotoxicity at 10 µM [%] |
| --- | --- |
| CC(C)N(CC(N)=O)CC(=O)N(C1=CCCCC1)C1CC1 | -0.429 |
| CCCN(C)c1ccc(C(=O)NCc2ccnc(C)n2)cc1 | 6.6 |
| Cc1nc2ncnn2c(C)c1CCC(=O)Nc1cccn(C)c1=O | -9.59 |
| O=C(NCCc1cccc(O)c1)NC1CCN(c2ccccc2)C1=O (stereo not given) | 5.68 |
| COc1ccnc(N2CCN(C(=O)CCc3nccs3)CC2)n1 | -8.97 |
| Cc1noc(C)c1CNC(=O)N1CCC(CO)CC1 | -8.08 |
| O=C(c1ccc(Br)o1)N1CCCC(n2cncn2)C1 (stereo not given) | -3.22 |
| NC(=O)CSCCC(=O)N1CCCC1c1ccsc1 (stereo not given) | -13.6 |
| Cc1nccn1-c1cc(CNC(=O)c2ccccn2)ccn1 | -11.5 |
| Cc1nc([C@@H]2C[C@@H]3CCN(C(=O)Cc4cccs4)C[C@H]3O2)no1 | 3.27 |
| COC[C@@H]1CC[C@H]2[C@H](CCN2S(=O)(=O)c2cccc(F)c2)O1 | 2.24 |
| CCCN(CC)C(=O)c1cc2c(c3ccccc3n2C)n1C(=O)N(C)C | -4.89 |
| CCN(CCN1CCCCCC1)C(=O)c1cnc(-c2cccnc2)nc1 | 11.4 |
| N#Cc1cccc(NC2CC(=O)N(CCc3ccc(F)cc3)C2)n1 (stereo not given) | -118 |
| COc1ccccc1CN(Cc1cccc(C)c1)C(=O)[C@@H](N)CC(=O)O | -47.7 |
| CCCc1cc(CN(C)C2CC(C)(C)NC(C)(C)C2)n[nH]1 | -16.7 |
| COCC(=O)N1CCCN(c2ncnc3c2CCNCC3)CC1 | 8.93 |
| CC(C)CN1CC2(CCN(C(=O)C3CSC(C)(C)C(=O)N3)CC2)CC1=O (stereo not given) | 4.79 |
| O=C(COc1ccc(F)cc1F)N1CCOCC(O)(CN2CCCC2)C1 (stereo not given) | 0.678 |
| CC(c1ccon1)N(C)C(=O)C1CCN(CC(N)=O)CC1 (stereo not given) | -4.83 |
| CC(C)N1CCC(CN2CCn3nc(CNC(=O)N(C)C)cc3C2)CC1 | 1.09 |
| CN(C)Cc1nnc(C(=O)N(C)Cc2ccc(F)cc2)o1 | 0.624 |

| Compound | cytotoxicity at 10 µM [%] |
| --- | --- |
| Cc1cccc(OCC2CCCN(C(=O)CN(C)C3CCNCC3)C2)c1 (stereo not given) | -8.4 |
| CC(C)CN(C)Cc1c[nH]nc1-c1ccc(F)cc1F | 2.38 |
| COCCC1(CO)CCCN(C(=O)c2cc(C#N)c(=O)[nH]c2C)C1 (stereo not given) | -37.7 |
| CCOc1ccc(C(=O)CCC(=O)N(C)Cc2noc(C)n2)cc1C | -4.34 |
| O=C(NCc1cc2n(n1)CCCN(Cc1ccc(CO)o1)C2)C1CCC1 | 5.46 |
| O=C(Nc1ccc2ncsc2c1)N1CCCN([C@H]2COC[C@@H]2O)CC1 | -53.6 |
| COc1ncc(C(=O)N2CCC3(CC2)C(=O)Nc2ccccc23)cn1 | -140 |
| Cn1nc(C(=O)N2CCCCC2c2nc3cc(F)ccc3[nH]2)ccc1=O (stereo not given) | -18.2 |
| CSc1ccc(S(=O)(=O)N2CCCCC2CCNC(C)=O)cc1 (stereo not given) | -9.61 |
| Cc1cc2c(cc1C(=O)N1CC[C@H](CO)[C@@H](O)C1)OCCO2 | -10.8 |
| O=C(Cc1ccc2c(c1)OCO2)N1CCCN(c2ccccc2)CC1 | -2.84 |
| O=C(c1cccc(S(=O)(=O)NCCCc2ncc[nH]2)c1)N1CCOCC1 | -11.4 |
| Fc1ccc(-c2nnc(CN3CCCC3Cn3cccn3)o2)cc1 (stereo not given) | -5.65 |
| Cc1csc(C2CCCCN2C(=O)c2cn[nH]c2C)n1 (stereo not given) | -1.53 |
| Cc1nn(C)c(C)c1C1CCCN1Cc1nc(-c2ccccn2)no1 (stereo not given) | -5.29 |
| Cc1ccc(CC(=O)N(CC2CN(C)CCO2)c2nccs2)cn1 (stereo not given) | -9.89 |
| Cc1csc(N2CCN(CC(=O)Nc3cccnc3)CC2C)n1 (stereo not given) | 14.1 |
| COc1ccc(Cl)cc1NCc1cc(C)on1 | -7.13 |
| CCc1ocnc1C(=O)N1CCCC(n2nc(C)nc2C)C1 (stereo not given) | -11.5 |
| Cc1cc(C2CCCN(CCCS(C)(=O)=O)C2)n[nH]1 (stereo not given) | -13.2 |
| Cc1cc(C2CCCN(CCNS(=O)(=O)c3ccccc3)C2)n[nH]1 (stereo not given) | -28.5 |
| Fc1cccc(-c2nc(CN3CCCC(Cn4cncn4)C3)co2)c1 (stereo not given) | -12.5 |

| Compound | cytotoxicity at 10 µM [%] |
| --- | --- |
| CCOc1ncccc1NC(=O)C1CCS(=O)(=O)C1 (stereo not given) | -16.7 |
| CC(NC(=O)NCCCn1cncn1)c1ccccc1F (stereo not given) | -13.3 |
| Cc1cccc(-c2nc(C)nn2CC(=O)NCC(C)C)c1 | -27.9 |
| CCc1csc(C2CCCN(C(=O)c3cc(Cl)c[nH]3)C2)n1 (stereo not given) | -9.83 |
| Cc1ccc(CN(C)C(=O)CN2CCOC(Cn3cccn3)C2)o1 (stereo not given) | -0.906 |
| Cc1cnn(CC2CN(CC(=O)N(C)c3nccs3)CCO2)c1 (stereo not given) | 0.385 |
| Cc1cc(C(=O)N2CCc3nnc(N)cc3C2)c(C)n1-c1cccnc1 | -1.25 |
| COC(=O)C(c1cc(F)ccc1F)N(C)C(=O)c1ccnc(C)n1 (stereo not given) | -0.337 |
| O=C(CCc1nccs1)N1CCN(c2ccc(Br)cn2)CC1 | -2.65 |
| CCNC(=O)N1CCCC(c2noc(CC)n2)C1 (stereo not given) | -2.45 |
| CCn1cc(CN2CCCN(C(=O)C3=NN(C)C(=O)CC3)CC2)cn1 | 3.54 |
| COc1cccc(Nc2nc(C3CCCNC3)c3sc(C)c(C)n23)c1 (stereo not given) | -4.93 |
| Cc1nc(C)c(C(=O)N2Cc3ccccc3OCC2CN(C)C)o1 (stereo not given) | 2.2 |
| COCC1Cn2nnc(-c3cnn(C)c3)c2CN1Cc1ccco1 (stereo not given) | -9.44 |
| COCC1Cn2nnc(-c3cnn(C)c3)c2CN1Cc1ccc(C)s1 (stereo not given) | -10.5 |
| O=C(C1CC1)N1Cc2[nH]nc(COCc3cccnc3)c2C1 | 0.997 |
| CN(C)CCN1CCCC12CCN(C(=O)c1cccnc1)CC2 | 4.68 |
| CN1CCN(Cc2cn3c(n2)CN(C(=O)N2CCOCC2)CC3)CC1 | -18.3 |
| COc1ccc(CN2CCOCC3(CCN(C4CCOCC4)C3)C2)cc1 (stereo not given) | 0.466 |
| CN(C)S(=O)(=O)N1C[C@@H](OCc2cccnc2)[C@H]2OCCC[C@H]21 | 0.74 |
| CN(C)C(=O)N1C[C@H]2CC[C@@H](C1)N(Cc1nnc(-c3ccco3)o1)C2 | 5.9 |
| CC(C)CCN1C[C@@H]2C[C@H](C(=O)NCc3ccccc3)[C@H](C1)O2 | -2 |

Reference: ChEMBL document CHEMBL4513216, “Probing the Open Global Health Chemical Diversity Library for Multistage-Active Starting Points for Next-Generation Antimalarials” (ACS Infect Dis, 2020)
